Assay results published in PubChem BioAssay.
Results filed as inconclusive are left out.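 Rule for the calls, unless noted: active = growth inhibition above 25% in both replicates, a cutoff set 3 SD above the mean; inconclusive = above 25% in only one replicate; inactive = the rest.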

Key:
[1] = S. cerevisiae growth inhibition in permissive medium (OD615), pilot counter-assay for S. cerevisiae lifespan shortening project, permissive growth control (AID 705); conditions: OD615, 24 h, at 10 µM, stronger effect = higher value
In short: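 System: S. cerevisiae with engineered DeaD lifespan system. Medium: SC raffinose/galactose permissive medium. Doses: single compound dose of 10 µM, 0.25% DMSO final. Schedule: 24 h exposure, 30 °C. Measured by: OD615 turbidity read. Read-out: growth inhibition.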

[2] = S. cerevisiae growth inhibition in restrictive medium, OD615, pilot screen, restrictive growth control, yeast lifespan reduction project (AID 706;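 active = growth inhibition above a set limit, 3 SD over mean compound inhibition, in both replicates, cut at about 43% in these data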;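 note: modified DeaD lifespan yeast strain shifted to restrictive glucose medium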); conditions: OD615, 48 h, at 10 µM, stronger effect = higher value
In short: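 Assay system – genetically modified Saccharomyces cerevisiae, DeaD replicative lifespan assay strain · Medium – CSMM-D glucose medium · Doses – 10 µM compound, 0.25% DMSO · Times – 4 h pre-incubation, 48 h exposure at 30 °C · Signal – optical density at 615 nm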

[3] = doxorubicin toxicity protection in MRP-1 cells – H69AR cells, CellTiter-Glo, duplicate, MRP-1 activator project, pilot screen (AID 807;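 active = viability increase at or above a cutoff of the median across tested compounds plus 3 SD, cut at about 8.5% in these data, passing the limit was not always enough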;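 note: compound pretreatment 18-22 h then 72 h combined with doxorubicin; 0% = doxorubicin alone and 100% = vehicle without doxorubicin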); conditions: H69AR viability with doxorubicin, CellTiter-Glo luminescence; at 10 µM; stronger effect = higher value
[4] = viability of HCT116 without oncogenic beta-catenin – human colon tumor cells, pilot screen (AID 823;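 active = cell viability at or below a set limit in both duplicate runs, the limit being the all-compound median minus 4 SD, cut at about 23% in these data, passing the limit was not always enough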;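 note: 0% = wells killed by 20 µM Hyamine and 100% = untreated DMSO cell wells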); conditions: HCT116 beta-catenin knockout viability, CellTiter-Glo, 60 h; at 10 µM; stronger effect = lower value
[5] = viability of PTEN-null HCT116 cells – cell-based, HCT116 clonal line, CellTiter-Glo, pilot screen (AID 824;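 active = viability at or below 27.92% in each of two runs, the all-compound median minus 4 SD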;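 note: 0% = 20 µM Hyamine control and 100% = vehicle cell control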); conditions: HCT116 PTEN-deleted viability, 60 h, at 10 µM, stronger effect = lower value
[6] = RAM pathway blockade in budding yeast – dse1pr::URA3 reporter, 5-FOA selection, pilot screen (AID 869;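 active = inhibition over a set limit, the all-compound mean plus 3 SD, in both replicate runs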;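 note: 0% = DMSO wells with no growth and 100% = 10 µM 1-NA-PP1 with full growth; RAM network block rescues cells from 5-FOA so hits raise OD615 growth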); conditions: S. cerevisiae dse1pr::URA3 5-FOA growth, OD615, 2 d; at 10 µM; stronger effect = higher value; strain carries analog-sensitive mutant Cbk1 kinase
[7] = RAM signaling pathway blockade in yeast – S. cerevisiae, Pdr1DBD-CYC8 efflux-inhibited sensitized strain, primary screen (AID 1298;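 active = RAM network inhibition above 8.4% in each of two replicates, 3 SD over the compound average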;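 note: 0% = DMSO untreated cells without growth and 100% = 10 µM 1-NA-PP1 full growth; higher means more yeast growth rescued from 5-FOA killing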); conditions: S. cerevisiae cbk1-as DSE1-URA3 strain, 5-FOA growth OD615, 2 d; at 50 µM; stronger effect = higher value

COc1cccc(C2NC(=O)NC(O)(C(F)(F)F)C2C(=O)c2cccnc2)c1OC (configuration not stated)
inactive: growth inhibition [1] 2.02% | growth inhibition [2] -2.12% | viability increase [3] 0.64% | viability [4] 109% | viability [5] 98.9% | inhibition [6] 1.14% | RAM network inhibition [7] 0.92%

O=C(CSc1nc2c(cnn2-c2ccc(F)cc2)c(=O)[nH]1)N1CCCc2ccccc21
inactive: growth inhibition [1] -2.67% | growth inhibition [2] -5.17% | viability increase [3] -3.32% | viability [4] 87.2% | viability [5] 83% | inhibition [6] 1.2% | RAM network inhibition [7] 4.44%

COc1ccccc1CNC(=O)C1COc2ccccc2O1 (configuration not stated)
inactive: growth inhibition [1] -13.9% | growth inhibition [2] -2.38% | viability increase [3] 0.65% | viability [4] 98.8% | viability [5] 88.5% | inhibition [6] 2.73% | RAM network inhibition [7] 2.77%

COc1ccc(S(=O)(=O)Cc2ccc(C(=O)NC3CCCC3)o2)cc1
inactive: growth inhibition [1] -0.76% | growth inhibition [2] -12% | viability increase [3] -1.65% | viability [4] 108% | viability [5] 96.3% | inhibition [6] 1.19% | RAM network inhibition [7] 2.65%

COc1ccc2c(c1)NC1(O)c3ccccc3C(=O)C21O (configuration not stated)
inactive: growth inhibition [1] -5.39% | growth inhibition [2] 4.5% | viability increase [3] -1.41% | viability [4] 99.3% | viability [5] 98.3% | inhibition [6] 1.53% | RAM network inhibition [7] 3.44%

CCOc1ccc(CCNC(=O)c2oc3c(c2C)-c2[nH]ncc2CC3)cc1OCC
inactive: growth inhibition [1] -11.9% | growth inhibition [2] -11.6% | viability increase [3] -2.93% | viability [4] 105% | viability [5] 92.7% | inhibition [6] 1.57% | RAM network inhibition [7] 9.8%

COc1cccc(-c2nc(C(N)=O)c3[nH]c(=O)n(-c4cccc(Cl)c4)c3n2)c1OC
inactive: growth inhibition [1] -21.4% | growth inhibition [2] -28.5% | viability increase [3] -4.45% | viability [4] 75.5% | viability [5] 72.5% | inhibition [6] 4.14% | RAM network inhibition [7] 3.65%

Cc1onc(-c2ccccc2)c1C(=O)Nc1nnc(N2CCCCCC2)s1
inactive: growth inhibition [1] -15.2% | growth inhibition [2] -12% | viability increase [3] 2% | viability [4] 101% | viability [5] 87.5% | inhibition [6] 1.23% | RAM network inhibition [7] 3.72%

O=c1oc2ccccc2n1Cc1ccccc1Cl
inactive: growth inhibition [1] -1.38% | growth inhibition [2] 8.91% | viability increase [3] -0.37% | viability [4] 97.1% | viability [5] 99.5% | inhibition [6] 1.56% | RAM network inhibition [7] 0.31%

O=C(C1CC1)N1CCc2cc(Br)cc(S(=O)(=O)NCc3ccccn3)c21
inactive: growth inhibition [1] -8.05% | growth inhibition [2] -19% | viability increase [3] -1.89% | viability [4] 99.2% | viability [5] 96.9% | inhibition [6] 1.32% | RAM network inhibition [7] 5.17%

COc1ccccc1Cc1nc(-c2ccc(Br)o2)no1
inactive: growth inhibition [1] -0.335% | growth inhibition [2] 6.17% | viability increase [3] -3.52% | viability [4] 97.4% | viability [5] 85.8% | inhibition [6] 2.08% | RAM network inhibition [7] 5.63%

CCCCn1c2nc3ccccc3nc2c2c(=N)oc(C)nc21
inactive: growth inhibition [1] -7.3% | growth inhibition [2] -6.79% | viability increase [3] -4.49% | viability [4] 96.6% | viability [5] 85.1% | inhibition [6] 0.265% | RAM network inhibition [7] 0.62%

COc1ccc(Cc2nc(-c3cccs3)no2)cc1OC
inactive: growth inhibition [1] 1.64% | growth inhibition [2] 5.25% | viability increase [3] 0.92% | viability [4] 76.8% | viability [5] 80.9% | inhibition [6] 1.62% | RAM network inhibition [7] 7.4%

CCCCn1c(CNC(=O)c2cccs2)nc2ccccc21
inactive: growth inhibition [1] -5.02% | growth inhibition [2] -5.51% | viability increase [3] -3.7% | viability [4] 101% | viability [5] 94.5% | inhibition [6] -0.215% | RAM network inhibition [7] -1.56%

CC(CN(C)Cc1ccccc1)OC(=O)C1COc2ccccc2O1 (configuration not stated)
inactive: growth inhibition [1] -9.66% | growth inhibition [2] 6.59% | viability increase [3] 0.39% | viability [4] 101% | viability [5] 102% | inhibition [6] 1.3% | RAM network inhibition [7] 2.25%

N#CCCN1CCN(S(=O)(=O)c2ccc(S(=O)(=O)NC3CC3)cc2)CC1
inactive: growth inhibition [1] -10.4% | growth inhibition [2] -5.2% | viability increase [3] 0.24% | viability [4] 103% | viability [5] 99.6% | inhibition [6] 0.68% | RAM network inhibition [7] 3.16%

CC1CCCN(c2nc3c(c(=O)[nH]c(=O)n3C)n2CCSc2nc3ccccc3o2)C1 (configuration not stated)
inactive: growth inhibition [1] -1.52% | growth inhibition [2] -1.66% | viability increase [3] -3.56% | viability [4] 98% | viability [5] 98.5% | inhibition [6] 0.55% | RAM network inhibition [7] 7.08%

COc1ccc(NC(=O)Cc2nc3ccccc3[nH]2)cc1
inactive: growth inhibition [1] 0.43% | growth inhibition [2] 6.96% | viability increase [3] -1.06% | viability [4] 58.9% | viability [5] 92.5% | inhibition [6] 0.695% | RAM network inhibition [7] -1.49%

NC(=O)c1ccsc1NC(=O)c1ccco1
inactive: growth inhibition [1] 7.15% | growth inhibition [2] 20.1% | viability increase [3] -1.54% | viability [4] 102% | viability [5] 99% | inhibition [6] 1.1% | RAM network inhibition [7] 1.1%

Cc1cc2cc(CNC(=O)c3ccc(Br)o3)ccc2[nH]1
inactive: growth inhibition [1] -6.49% | growth inhibition [2] -9.17% | viability increase [3] -1.33% | viability [4] 86.5% | viability [5] 85.1% | inhibition [6] 3.64% | RAM network inhibition [7] 8.22%

Nc1nc(NC(=O)c2cccc(S(=O)(=O)N3CCCCCC3)c2)nc(-c2ccccc2)n1
inactive: growth inhibition [1] -1.66% | growth inhibition [2] 6.65% | viability increase [3] -4.04% | viability [4] 74.8% | viability [5] 74.4% | inhibition [6] 3.56% | RAM network inhibition [7] 4.53%

CCOC(=O)c1ccc(Nc2cc(C)nc3nc(C)nn23)cc1
inactive: growth inhibition [1] -5.61% | growth inhibition [2] 4.27% | viability increase [3] -4.45% | viability [4] 103% | viability [5] 103% | inhibition [6] 0.015% | RAM network inhibition [7] 1%

Cc1cc(C)cc(N(CC(=O)N2CCn3c2nc2ccccc23)S(=O)(=O)c2c(C)noc2C)c1
inactive: growth inhibition [1] -5.97% | growth inhibition [2] 11.2% | viability increase [3] -4.06% | viability [4] 88.9% | viability [5] 90.9% | inhibition [6] 1.79% | RAM network inhibition [7] 10.1%

CN1CCN(S(=O)(=O)c2ccc3ccccc3c2)CC1
inactive: growth inhibition [1] -0.14% | growth inhibition [2] -1.93% | viability increase [3] -2.23% | viability [4] 103% | viability [5] 105% | inhibition [6] 2.92% | RAM network inhibition [7] 0.63%

COc1ccc(N2C(=O)CCC(C(=O)Nc3ccccn3)C2c2ccc(OC)c(OC)c2)cc1 (configuration not stated)
inactive: growth inhibition [1] 0.15% | growth inhibition [2] -9.93% | viability increase [3] -0.12% | viability [4] 96.2% | viability [5] 96.9% | inhibition [6] 1.64% | RAM network inhibition [7] 0.04%

O=C(c1ccccc1C(=O)N1CCN(c2ccccc2F)CC1)N1CCN(c2ccccc2F)CC1
inactive: growth inhibition [1] -6.81% | growth inhibition [2] -15.5% | viability increase [3] -0.42% | viability [4] 61.6% | viability [5] 68.2% | inhibition [6] 1.44% | RAM network inhibition [7] 11.2%

Cc1nc2sc(C(c3cccs3)N3CCN(Cc4ccccc4)CC3)c(O)n2n1 (configuration not stated)
inactive: growth inhibition [1] -7.44% | growth inhibition [2] -19.6% | viability increase [3] -1.47% | viability [4] 101% | viability [5] 89.8% | inhibition [6] -0.06% | RAM network inhibition [7] 4.97%

C=C(C)CSc1nc2c(c(=O)[nH]c(=O)n2C)n1Cc1ccccc1
inactive: growth inhibition [1] -16.7% | growth inhibition [2] -22.9% | viability increase [3] 3.2% | viability [4] 83.8% | viability [5] 78.3% | inhibition [6] 2.96% | RAM network inhibition [7] 7.74%

O=C(Cn1cc2c(n1)CCCC2)Nc1cc(-c2cccc(Cl)c2)no1
inactive: growth inhibition [1] 3.94% | growth inhibition [2] 3.73% | viability increase [3] 0.67% | viability [4] 99.2% | viability [5] 87.2% | inhibition [6] 0.9% | RAM network inhibition [7] 2.24%

O=C(c1ccc(COc2ccccc2Cl)o1)N1CCN(c2ccccc2)CC1
inactive: growth inhibition [1] -15.6% | growth inhibition [2] -13.4% | viability increase [3] -4.18% | viability [4] 61.7% | viability [5] 69.7% | inhibition [6] 2.33% | RAM network inhibition [7] 5.58%

O=C1CSC(=O)N1CC(O)COc1ccc(Cl)cc1 (configuration not stated)
inactive: growth inhibition [1] 0.955% | growth inhibition [2] -20.5% | viability increase [3] 3.19% | viability [4] 102% | viability [5] 91.9% | inhibition [6] 0.995% | RAM network inhibition [7] 1.1%

Cn1nc(-c2ccc(Cl)cc2)c2cc(C(=O)N3CCOCC3)sc21
inactive: growth inhibition [1] -6.13% | growth inhibition [2] 4.78% | viability increase [3] -5.6% | viability [4] 89.4% | viability [5] 80.5% | inhibition [6] 1.29% | RAM network inhibition [7] 3.38%

Cn1c(Cn2c(=O)sc3ccccc32)nnc1SCC(=O)Nc1cccc(F)c1
inactive: growth inhibition [1] -12% | growth inhibition [2] -5.46% | viability increase [3] -2.58% | viability [4] 97.3% | viability [5] 93.4% | inhibition [6] 1.9% | RAM network inhibition [7] 1.86%

NC(=O)C1CCN(C(=O)c2cc3ccccn3n2)CC1
inactive: growth inhibition [1] 0.24% | growth inhibition [2] -0.18% | viability increase [3] -0.34% | viability [4] 103% | viability [5] 98.2% | inhibition [6] 0.505% | RAM network inhibition [7] 1.35%

O=C(NC1CCN(Cc2ccccc2)CC1)c1ccccc1F
inactive: growth inhibition [1] -3.78% | growth inhibition [2] -11.1% | viability increase [3] -1.39% | viability [4] 95% | viability [5] 98.9% | inhibition [6] 2.02% | RAM network inhibition [7] -0.41%

CC(C)c1cc(N2CCN(C(=O)c3ccco3)CC2)n2c(nc3ccccc32)c1C#N
inactive: growth inhibition [1] -3.91% | growth inhibition [2] 0.12% | viability increase [3] -5.67% | viability [4] 94.1% | viability [5] 91.6% | inhibition [6] 2.04% | RAM network inhibition [7] 3.57%
